Data set [1] concerns Radical scavenging activity. The experiment in a line: Antioxidant activity assessed as DPPH radical scavenging activity. The format is functional. The arrangement: concentration or dose not given beside the values.
The test system of a further data set is Klebsiella pneumoniae. The experiment in a line: Antimicrobial activity against Klebsiella pneumoniae NCIM 2957 at 100 ug/ml after 24 hrs by agar diffusion method. The data set is classed as functional. An outline of the steps:
(§1)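 Agar diffusion on Mueller Hinton agar. Plates were seeded with 0.1 mL of bacterial suspension at 10⁵ cfu/mL in 0.85% sterile saline. Duplicate plates were incubated 24 h at 37 °C, and the zone of inhibition was measured in mm.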
Background: In agar diffusion tests the substance spreads into inoculated agar from a disc or well.

The test system of the next data set is Proteus vulgaris. Kind of data set: Antimicrobial activity against Proteus vulgaris MTCC 1771 at 100 ug/ml after 24 hrs by agar diffusion method. The settings on record: MTCC 1771, 24 h, read-out: IZ. The data set is classed as functional. An outline of the steps: as §1
Data set [2] deals with Aspergillus flavus. Kind of data set: Antimicrobial activity against Aspergillus flavus MTCC 2501 at 250 ug/ml after 48 hrs by agar diffusion method. The data set is classed as functional. Conditions: MTCC 2501, 48 h, read-out: IZ. An outline of the steps:
(§2)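 Agar diffusion on Sabouraud's dextrose agar. Plates were spread with 0.1 mL of fungal spore suspension in sterile distilled water, adjusted to 10⁶ cfu/mL. Duplicate plates were incubated 48 h at 28 °C, and the zone of inhibition was measured in mm.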

For data set [3], the system named is THP-1. The experiment in a line: Antiinflammatory activity in human THP1 cells assessed as inhibition of LPS-induced IL6 release at 10 uM after 24 hrs by ELISA. The format is functional. Conditions: THP-1, 24 h. An outline of the steps:
(§3)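 PMA-differentiated THP-1 cells in RPMI 1640 with 10% FBS, penicillin and streptomycin. Test compound in 0.5% DMSO added 30 min at 37 °C before E. coli 0127:B8 LPS, then further incubation at 37 °C. Supernatant TNF-α and IL-6 measured by ELISA. Percent inhibition calculated against control.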
A general note: In an ELISA, binding on a coated surface is turned into a signal by an enzyme label.

Data set [4] relates to THP-1. Kind of data set: Cytotoxicity against human THP1 cells assessed as CCK8 […] at 10 uM after 24 hrs […]. Conditions: thp-1, 24 h. The format is cell-based. Put shortly: (§4)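 Cytotoxicity was read with CCK-8 in the same wells as the cytokine assay. PMA-differentiated THP-1 cells were exposed to compound in 0.5% DMSO for 30 min at 37 °C, then stimulated with LPS and incubated further at 37 °C.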

In the next data set the test system is Staphylococcus aureus. Kind of data set: Antimicrobial activity against Staphylococcus aureus MTCC 96 at 100 ug/ml after 24 hrs by agar diffusion method. The data set is classed as functional. Conditions: MTCC 96, 24 h, read-out: IZ. An outline of the steps: as §1
Data set [5] concerns Aspergillus niger. Kind of data set: Antimicrobial activity against Aspergillus niger MTCC 1781 at 250 ug/ml after 48 hrs by agar diffusion method. The data set is classed as functional. The settings on record: MTCC 1781, 48 h, read-out: IZ. Put shortly: as §2
A further data set relates to Bacillus subtilis. The experiment in a line: Antimicrobial activity against Bacillus subtilis MTCC 1789 at 100 ug/ml after 24 hrs by agar diffusion method. The data set is classed as functional. The settings on record: MTCC 1789, 24 h, read-out: IZ. Put shortly: as §1
In data set [6] the test system is Trichoderma viride. The experiment in a line: Antimicrobial activity against Trichoderma viride MTCC 167 at 250 ug/ml after 48 hrs by agar diffusion method. The format is functional. The settings on record: MTCC 167, 48 h, read-out: IZ. Put shortly: as §2
Another data set relates to Escherichia coli. Kind of data set: Antimicrobial activity against Escherichia coli MTCC 1650 at 100 ug/ml after 24 hrs by agar diffusion method. The data set is classed as functional. The settings on record: MTCC 1650, 24 h, read-out: IZ. An outline of the steps: as §1
Data set [7] has as its system THP-1. Kind of data set: Antiinflammatory activity in human THP1 cells assessed as inhibition of LPS-induced TNFalpha release at 10 uM after 24 hrs by ELISA. The format is functional. The settings on record: THP-1, 24 h. An outline of the steps: as §3
The subject of data set [8] is Aspergillus flavus. Kind of data set: Antimicrobial activity against Aspergillus flavus MTCC 2501 at 30 ug/ml after 48 hrs by agar diffusion method. The format is functional, organism-based. An outline of the steps: (§5)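 Fungal spore suspensions in sterile distilled water adjusted to 10⁶ cfu/mL; 0.1 mL spread on Sabouraud's dextrose agar plates. Duplicate plates incubated 48 h at 28 ± 0.2 °C. Activity read as zone of inhibition in mm.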

In data set [9] the test system is Trichoderma viride. Kind of data set: Antimicrobial activity against Trichoderma viride MTCC 167 at 30 ug/ml after 48 hrs by agar diffusion method. The data set is classed as functional, organism-based. An outline of the steps:
as §5

Data set [10] relates to Aspergillus niger. The experiment in a line: Antimicrobial activity against Aspergillus niger MTCC 1781 at 30 ug/ml after 48 hrs by agar diffusion method. The format is functional, organism-based. An outline of the steps: as §5
Data set [11] deals with THP-1. The experiment in a line: Antiinflammatory activity in human THP1 cells assessed as inhibition of LPS-induced IL6 release at 1 uM/mL after 24 hrs by ELISA. The format is functional. The settings on record: THP-1, 24 h. An outline of the steps:
as §3

Data set [12] is described as follows: Cytotoxicity against human THP1 cells assessed as CCK8 […] at 1 uM/mL after 24 hrs […]. The settings on record: THP-1 cells. The format is cell-based. An outline of the steps:
as §4

The subject of data set [13] is THP-1. The experiment in a line: Antiinflammatory activity in human THP1 cells assessed as inhibition of LPS-induced TNFalpha release at 1 uM/mL after 24 hrs by ELISA. The data set is classed as functional. Conditions: THP-1, 24 h. An outline of the steps: as §3

The source made the active and inactive calls. The rule behind the calls is not given here.

For orientation: inhibition means the share of the control response that was lost under treatment.

Take `COc1ccc(O)c(C(C)(C)C)c1.COc1ccc(O)cc1C(C)(C)C`: the Activity in data set [1] is 66.8%.

Regarding `COc1ccc(C(=O)/C=C/c2cn(-c3ccccc3)nc2-c2cccc(Cl)c2)c(OC)c1`, the “inhibition zone (IZ)” value in the data set with Klebsiella pneumoniae is “Active”. Besides, the zone of inhibition at 100 µg/mL came to 8 mm in the data set on Proteus vulgaris, 6 mm with Staphylococcus aureus, 8 mm with Bacillus subtilis and 9 mm with Escherichia coli. The zone of inhibition at 250 µg/mL in the data set on Aspergillus flavus [2] came out at 10 mm; in the data set on Aspergillus niger [5], 9 mm; in the data set with Trichoderma viride [6] it was 11 mm. The values for the Activity (in [1]; in the data set with THP-1 [4]) were 29.7% and 0%, respectively. The inhibition at 10 µM turned out to be 67.5% with THP-1 [3] and 0% in the data set on THP-1 [7].

As to `COc1ccc(C(=O)/C=C/c2cn(-c3ccccc3)nc2-c2ccc(OC)cc2OC)c(OC)c1`, the zone of inhibition at 100 µg/mL with Klebsiella pneumoniae (NCIM 2957, 24 h, read-out: IZ) is 8 mm; in the data set on Staphylococcus aureus, 7 mm; in the data set with Bacillus subtilis, 6 mm; with Escherichia coli it was 10 mm. Also, the zone of inhibition at 250 µg/mL came to 13 mm in the data set on Aspergillus flavus [2], 12 mm with Aspergillus niger [5] and 14 mm with Trichoderma viride [6]. The Activity came out at 30.3% in [1] and 2.5107% with THP-1 [4]. For the same compound, the inhibition at 10 µM with THP-1 [3] amounted to 37.9%; with THP-1 [7], 0%.

For NYSTATIN, the inhibition zone (IZ) in the data set on Aspergillus flavus [8] was found to be 11 mm; with Trichoderma viride [9], 12 mm; in the data set with Aspergillus niger [10] it was 11 mm.

Take `C[C@@H]1C[C@H]2[C@@H]3CCC4=CC(=O)C=C[C@]4(C)[C@@]3(F)[C@@H](O)C[C@]2(C)[C@@]1(O)C(=O)CO` [DEXAMETHASONE]: the inhibition at 1 µM in the data set on THP-1 [11] came to 90%; in the data set on THP-1 [13], 69%. For the same compound, the inhibition at 24 h, 1 µM in data set [12] was found to be 0%.

For `COc1ccc(C(=O)/C=C/c2cn(-c3ccccc3)nc2-c2ccc(Cl)cc2Cl)c(OC)c1`, the zone of inhibition at 250 µg/mL in the data set with Aspergillus flavus [2] was 10 mm; with Aspergillus niger [5] it was 8 mm; in the data set with Trichoderma viride [6], 10 mm. For the same compound, the Activity was determined as 18.2% in [1] and 0% in the data set on THP-1 [4]. Further, the inhibition at 10 µM in the data set on THP-1 [3] came out at 40.8%; in the data set on THP-1 [7], 0%. The results for the zone of inhibition at 100 µg/mL with Staphylococcus aureus, in the data set on Bacillus subtilis and with Escherichia coli were 10 mm, 9 mm and 11 mm, respectively.

Consider `COc1ccc(C(=O)/C=C/c2cn(-c3ccccc3)nc2-c2ccccc2Cl)c(OC)c1`, for which the values for the zone of inhibition at 250 µg/mL in the data set with Aspergillus flavus [2], with Aspergillus niger [5] and in the data set on Trichoderma viride [6] were 9 mm, 11 mm and 12 mm, respectively. For the same compound, the Activity in [1] was 13.8%; in the data set on THP-1 [4], 0%. The inhibition at 10 µM in the data set on THP-1 [3] is 14.5%; in the data set on THP-1 [7], 0%. For the same compound, the zone of inhibition at 100 µg/mL was 8 mm in the data set with Staphylococcus aureus, 7 mm in the data set with Bacillus subtilis and 12 mm in the data set with Escherichia coli.
